This is one part of a sample in which hits are shown more often than they occur.
CHOP inh: inhibitors of CHOP promoter induction, primary screen, cell-based, unfolded protein response, luciferase reporter; inhibition, % at 10 µM; CHO-K1 CHOP-promoter luciferase, tunicamycin-induced, 15-18 h; 220,000 compounds, 3.8% hits;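 active = compounds that reduced the stress-induced luciferase reporter signal by more than about 70% of percent inhibition, limit read from the data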;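 note: 0% = tunicamycin plus vehicle and 100% = wells without tunicamycin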
Bfl-1 A1 inh: caspase 3/7 activation in MEF A1-2A-BIM cells, primary screen, A1 inhibitor project, cell-based, luminescence, HTS. Caspase-Glo 3/7 luminescence, 3 h; percent of clofoctol response, vehicle zero. caspase activation, % (no concentration beside the values). 330,000 compounds, 0.066% hits;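 active = over half of replicate activation scores above 10%, or exactly half above 10 with the replicate mean above 10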
XBP1 UPR activ: activators of adaptive XBP1 UPR arm, primary screen, cell-based, CHO-XBP1 luciferase reporter, luminescence, uHTS. IRE1-XBP1 UPR activation; percent of tunicamycin response, DMSO as zero. activation, % at 20 µM. 330,000 compounds, 0.33% hits. AID 463104, 2010;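 active = versus positive control, 20 µM dose yields 30% or more activation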;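 note: 100% = tunicamycin at 10 µg/mL and 0% = DMSO only wells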
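Material: CHO-XBP1 cells stably carrying IRE1-XBP1-driven luciferase reporter | Medium: F12 with 10% serum | Compound dosing: 20 µM single concentration, DMSO 1% | Incubation: Overnight seeding at 37 °C, 6 h compound treatment at 37 °C | Detection: Steady-Glo luminescence read | Read-out basis: % activation of reporter signal versus tunicamycin and DMSO controls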
UPR CHOP act: activators of apoptotic CHOP UPR arm, primary screen, cell-based, CHO-CHOP luciferase reporter, luminescence, uHTS; UPR activation; percent of tunicamycin response over DMSO baseline; activation, % at 10 µM; 330,000 compounds, 0.34% hits;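 active = at 10 µM dose, activation of 40% or more, normalized to positive control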;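 note: 100% = tunicamycin at 10 µg/mL and 0% = DMSO alone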
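System: CHO-CHOP luciferase reporter cell line; amount: 500 cells/well; buffer or medium: F12 medium containing 10% fetal bovine serum; incubation: 6 h compound exposure at 37 °C after overnight seeding; measured by: luciferase luminescence after 10 min with Steady-Glo reagent; evaluation: % reporter activation, DMSO baseline versus tunicamycin full activation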
UPR CHOP confirm: activators of apoptotic CHOP UPR arm, confirmation, cell-based, CHO-CHOP luciferase reporter, single concentration. shares compounds with UPR CHOP act. CHO-CHOP cells, CHOP-luciferase reporter luminescence; percent of tunicamycin response, DMSO as zero. activation, % at 10 µM. 1,000 compounds, 64% hits. AID 463112, 2010; in the data active = activation above about 33%;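 note: 0% = DMSO wells and 100% = tunicamycin 10 µg/mL wells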
Starred values were filed as active, the others as inactive; / = no result shown.

SMILES	CHOP inh	Bfl-1 A1 inh	XBP1 UPR activ	UPR CHOP act	UPR CHOP confirm
CCOC(=O)/C(=C/c1ccc(OC(=O)c2ccncc2)cc1)C(C)=O	-36.9	-0.2	1.3	0.2	/
Cc1ccc(NC(=O)[C@H](C)NC(=O)C2CCN(C(=O)[C@@H](N)C(C)C)CC2)cc1	/	0.3	1.2	3.6	/
Cc1cccc(C(=O)OCc2cc(=O)oc3c(C)c(C)ccc23)c1O	/	0.7	34.1*	43.2*	4.5
O=C(Nc1ccc(Br)c(C(F)(F)F)c1)c1ccccc1	52.0	-0.6	-0.4	4.1	/
COc1ccc(Cc2noc(-c3ccc([N+](=O)[O-])cc3)n2)cc1OC	14.0	-2.3	-2.3	-0.5	/
O=C(Nc1ccc(F)c(F)c1)C1=COCCO1	/	-2.4	0.6	0.1	/
Cc1ccc(C(C(=O)NCC2CCCO2)N(C(=O)c2snc(C(N)=O)c2N)c2ccccc2)o1 (stereo not given)	/	0.7	1.1	0.3	/
COc1ccc(CNC(=O)N[C@@H](CC(C)C)C(=O)O)cc1OC	4.8	0.7	-2.3	0.1	/
O=C(Nc1nc2ccccc2s1)c1ccc([N+](=O)[O-])o1	/	-2.0	2.5	73.4*	8.0
O=C(C[C@@H]1C/C=C/CC[C@@H](Cc2ccc(F)cc2)C(=O)O[C@H](c2ccccc2)CNC1=O)NCCO	/	-0.3	0.8	0.0	/
COc1ccc(O)c(/C=N/Nc2nc(Nc3ccccc3)nc(-n3nc(C)cc3C)n2)c1	11.2	0.8	-0.3	101.7*	111.6*
CN1CCN(C(=O)c2ccc(NS(=O)(=O)c3cccc([N+](=O)[O-])c3)cc2)CC1	/	/	-0.8	1.9	/
O=C1NN(c2cccc(Br)c2)C(=O)/C1=C/c1cccs1	-23.0	-0.4	17.3	42.7*	60.4*
Cc1cc(C)cc(Nc2nc3ccccc3c(=O)[nH]2)c1	47.8	-0.5	3.6	-0.6	/
O=C(CCC(=O)Nc1ccc(Cl)cc1Cl)N/N=C/c1ccc([N+](=O)[O-])o1	-39.9	0.4	7.8	192.9*	106.5*
CC(C)n1cc(CN2CCCC(C(=O)Nc3ccccc3Oc3cccnc3)C2)cn1 (stereo not given)	/	0.2	-2.1	-1.0	/
O=C(c1cn(-c2ccccc2)nc1-c1ccncc1)n1nnc2ccccc21	/	0.2	-5.4	98.7*	25.1
O=C(/C(=C/c1ccc(Cl)cc1)c1nc2ccccc2[nH]1)c1cccs1	-126.9	1.9	-4.6	86.7*	84.6*
Cc1nn(CC2CC2)c(=O)n1-c1ccccc1	8.0	-0.1	1.1	47.7*	-1.1
O=C(Nc1ccc2oc(-c3ccncc3)nc2c1)c1ccc([N+](=O)[O-])o1	/	0.3	15.2	162.4*	46.0*
Cc1ccc(S(=O)(=O)N(C(=O)c2ccncc2)c2ccc(OC(=O)c3ccncc3)c3ccccc23)c(C)c1	-199.8	0.3	-2.8	58.7*	113.2*
O=C(CCN1C(=O)C2C3CCC(C3)C2C1=O)Nc1cccc(Cl)c1 (stereo not given)	/	0.3	-4.7	0.9	/
Oc1ccc2ccccc2c1N=Nc1ccccn1	69.4	-1.0	-4.1	48.3*	37.2*
CC1(C)Cc2c(sc(NC(=O)COc3cccc4ccccc34)c2C#N)C(C)(C)N1	16.5	0.4	25.1	54.0*	19.1
C=CCN=c1scc(-c2ccco2)n1/N=C/c1ccc(O)c(O)c1O	-80.9	-4.0	2.8	161.1*	63.5*
SMILES	CHOP inh	Bfl-1 A1 inh	XBP1 UPR activ	UPR CHOP act	UPR CHOP confirm
COc1ccccc1CCC(=O)N1CCN(S(=O)(=O)c2cc(C(F)(F)F)ccc2Cl)CC1	/	0.1	0.2	-1.5	/
COc1ccc(/C=C/C(=O)NC(=S)Nc2ccc(S(=O)(=O)Nc3cc(OC)ncn3)cc2)cc1	20.1	/	/	/	/
CCCCN(C(=O)CCCSc1nc2ccccc2[nH]1)c1c(N)n(Cc2ccccc2)c(=O)[nH]c1=O	/	-0.5	-1.7	1.9	/
COc1ccc(/C=C\c2nc(=O)c3ccccc3o2)cc1	-29.7	/	6.6	57.1*	120.6*
CC1(C)CC(=O)C2=C(C1)Oc1nc3ccccc3cc1C2C(C#N)C#N (stereo not given)	62.5	0.7	-5.3	63.0*	34.2*
Cc1c(C(=O)N(CCC#N)c2ccccc2)sc2nc3n(c(=O)c12)CCCC3	/	0.0	-1.3	3.8	/
O=C1CSC(=S)N1	/	0.4	-2.3	-0.7	/
Cc1cccc(C)c1-n1c(C)cc(/C=N\Nc2ccc([N+](=O)[O-])cn2)c1C	50.0	0.0	0.2	-1.4	/

From PubChem BioAssay
